Source: ChEMBL document CHEMBL1121767, “Synthesis and in vitro antimicrobial property of o-carborane derivatives” (1981)
In brackets after ≈: the same amount, converted by molar mass.

Columns and labels:
Candida albicans = experiment: In vitro antifungal activity against Candida albicans; type: functional
Procedure, shortened: (§1)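 Clinical isolates kept on Sabouraud's dextrose agar at 28 °C. Inocula at 1 × 10^5 CFU/mL: C. albicans yeast cells grown 48 h in Sabouraud's dextrose broth; A. fumigatus and T. asteroides conidia grown 14 days in that broth with 0.1% Tween 80. Microtiter twofold dilution in Sabouraud's dextrose broth, 100 to […] µg/mL, methanol ≤2%. Sealed, 37 °C, 48 h. MIC is the lowest concentration without visible growth.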

Aspergillus fumigatus = experiment: In vitro antifungal activity against Aspergillus fumigatus; type: functional; procedure, shortened: as §1
Trichophyton benhamiae = experiment: In vitro antifungal activity against Trichophyton asteroides; type: functional, tricophyton asteroides; procedure, shortened: as §1

Structure (SMILES)	MIC (Candida albicans)	MIC (Aspergillus fumigatus)	MIC (Trichophyton benhamiae)
Clc1ccccc1C(c1ccccc1)(c1ccccc1)n1ccnc1 [CLOTRIMAZOLE]	3.1 µg/mL (≈ 8.99 µM)	3.1 µg/mL (≈ 8.99 µM)	< 0.1 µg/mL
C[C@@H]1[C@H](O)[C@@H](C)/C=C/C=C/C=C/C=C/C=C/C=C/C=C/[C@H](O[C@@H]2O[C@H](C)[C@@H](O)[C@H](N)[C@@H]2O)C[C@@H]2O[C@](O)(C[C@@H](O)C[C@@H](O)[C@H](O)CC[C@@H](O)C[C@@H](O)CC(=O)O[C@H]1C)C[C@H](O)[C@H]2C(=O)O [AMPHOTERICIN B]	1.6 µg/mL (≈ 1.73 µM)	3.1 µg/mL (≈ 3.35 µM)	3.1 µg/mL (≈ 3.35 µM)
